# Assay outcomes from PubChem BioAssay.
# L major viab = reduces viability of Leishmania major promastigotes. 200,000 tested, 9% active. resazurin fluorescence viability. inhibition, % at 10 µM;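 further: promastigotes grown with compound for 44 hours at 28 °C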
# Diaphorase inh = diaphorase inhibition or chemical oxidation counter-screen; diaphorase resazurin-to-resorufin fluorescence, NADH, 16 min; bacterial (C. kluyveri) enzyme, not human; inhibition, % at 20 µM; 190,000 tested, 0.69% active;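 active means primary screen inhibition at 20 µM above a set limit, cut at about 50% in these data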;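 further: plate controls were DMSO with full reaction for no effect and wells lacking NADH for full effect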
#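 Detection: fluorescence of resorufin formed from resazurin, Ex 544/Em 590 nm; test system: Clostridium kluyveri diaphorase enzyme; amount: 0.14 U/mL diaphorase, enzyme working solution; times: 16-min room-temperature incubation before reading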
# WT yeast gro inh = growth inhibition of WT yeast, mitochondrial fusion screen; mitochondrial fusion phenotypic screen, WT strain; inhibition, % at 10 µM; 190,000 tested, 2.1% active; AID 1362; in the data active means inhibition above about 58%; tested in S. cerevisiae
# Diaph act CS = counter-screen for diaphorase-based assays: diaphorase activators and chemical reducers. Diaphorase/resazurin coupled assay, resorufin fluorescence, 16 min; stronger effect = higher value; 1 = vehicle wells, 0 = NADH-free wells. activation factor at 20 µM. 190,000 tested, 0.005% active;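 active means diaphorase activity raised at least twofold by the compound at 20 µM; inactive means activation factor below 2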
#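 Material: purified diaphorase enzyme from Clostridium kluyveri / Medium: HEPES pH 7.4 buffer with MgCl2 and Tween 20 / Schedule: enzyme reaction of 16 min at room temperature / Measured by: resorufin fluorescence, excitation 544 nm, emission 590 nm / Evaluation: rise in resorufin formation, marking diaphorase activation or chemical reduction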
# G6PDH CS = counter-screen for G6PDH assay hits: L. mesenteroides G6PDH inhibition; 200,000 tested, 0.12% active; inhibition, % at 5 µM; Purified L. mesenteroides G6PDH, diaphorase/resazurin coupled fluorescence, 45 min; AID 1020
# An asterisk follows results filed as active; / = no result given. An excerpt weighted towards active compounds, which were near 11% of everything screened. Unless noted, no stated cut-off is given here; in the data, active means inhibition above about 50%; inactive means the rest.
SMILES,L major viab,Diaphorase inh,WT yeast gro inh,Diaph act CS,G6PDH CS
CCOc1ccc(Nc2cc(=O)oc3ccccc23)cc1,-1,1,4,1,4
O=C(Oc1c(Cl)cc(Cl)c2cccnc12)c1ccco1,98*,19,31,0.8,25
CC(C)OC(=O)C(C)Oc1ccc(C(=O)NCCc2ccccc2)cc1 (configuration not stated),-1,2,8,1,12
CCCCC(=O)NC(c1ccccc1Cl)c1c(O)ccc2ccccc12 (configuration not stated),99*,20,-13,0.8,-3
CSCCC(NS(=O)(=O)c1ccc(Cl)cc1)C(=O)OCc1cccc(Cl)c1 (configuration not stated),97*,31,41,0.7,12
CC(=O)c1ccc(N2CCN(c3ccc(S(=O)(=O)NCCCN(C)C)cc3[N+](=O)[O-])CC2)cc1,100*,-9,2,1.1,0
O=C(/C=C\c1ccccc1OC(=O)c1ccccc1F)c1cc2ccccc2o1,52*,5,18,0.9,-29
CC(=O)c1c(C)[nH]c(C(=O)Nc2nc(C)cs2)c1C,3,0,-2,1,0
COc1ccc(CNC(=O)CCC(=O)N2CCN(S(=O)(=O)c3ccc(Cl)cc3)CC2)cc1,-1,-3,-5,1,6
CCc1nn(C(C)C(=O)NC(C)CCc2ccco2)c(=O)c2cc3occc3n12 (configuration not stated),0,2,8,1,3
O=C(C[n+]1cc(-c2ccc(F)cc2)n2c1CCC2)Nc1nc(-c2ccccc2)cs1,81*,2,7,1,9
Cc1ccc(S(=O)(=O)Nc2ccccc2/C=N/c2nc3ccccc3n2C(C)C)cc1,58*,12,46,0.9,7
Nc1ccc2nc(CN3CCOCC3)[nH]c2c1,1,26,66*,0.7,8
O=C(NC(=S)N1CCCc2ccccc21)c1ccccc1,-2,21,30,0.8,5
Cc1ccc(C2C(C#N)=C(N)SC(N)=C2C#N)o1,-10,66*,25,0.3,21
COC(CNC(=O)c1ccc(N2CCC3(CC2)OCCO3)c([N+](=O)[O-])c1)OC,60*,5,4,0.9,4
O=C(Oc1ccccc1)c1cc2ccccc2o1,-3,11,-6,0.9,-17
CC(=O)c1c(N2CCN(C)CC2)nc(=S)n(Cc2ccccc2)c1C,-7,11,-3,0.9,3
Cc1c(C(=O)Nc2ccc(Oc3ccccc3)cc2)sc2nc3n(c(=O)c12)CCC3,37,26,61*,0.7,-5
CC1CC1C(=O)OCC(=O)NCc1ccc(Cl)cc1Cl (configuration not stated),-23,8,82*,0.9,15
Clc1ccc(OCCCCCN2CCCC2)c(Br)c1,98*,23,32,0.8,18
COc1ccc(Br)cc1CN1CCCC(C(=O)N2CCCCCC2)C1 (configuration not stated),85*,1,-3,1,7
O=C(NCCCN1CCc2ccccc2C1)Nc1ccc(Br)cc1,95*,-5,25,1,-2
CCOc1cc(C2C(C#N)=C(N)OC3=C2C(=O)CC(C)(C)C3)cc([N+](=O)[O-])c1O (configuration not stated),-5,14,-44,0.9,1
Cc1sc2ncnc(SCC(=O)c3ccc4c(c3)OCCO4)c2c1-c1ccccc1,10,7,-3,0.9,-15
SMILES,L major viab,Diaphorase inh,WT yeast gro inh,Diaph act CS,G6PDH CS
COc1ccc(C2CC(=O)C3=C(C2)Nc2ncnn2C3c2ccccc2C)c(OC)c1 (configuration not stated),100*,26,-11,0.7,10
CC1CCN(CC(=O)Nc2ccc(Br)cc2[N+](=O)[O-])CC1,-7,21,12,0.8,-2
CCSc1nc2c(cnn2-c2ccc(C)c(C)c2)c(=O)[nH]1,3,7,18,0.9,9
COc1ccc2[nH]cc(CCNS(=O)(=O)c3ccc(F)cc3)c2c1,1,8,0,0.9,22
Cc1ccc(CN=c2c([N+](=O)[O-])nn(-c3ccc4c(c3)OCCO4)n2O)cc1,98*,12,10,0.9,24
COc1ccc(C(C#N)Nc2ccccc2)cc1 (configuration not stated),-1,11,-6,0.9,8
O=C(CN1CCCCCC1)NCc1ccccc1,0,3,17,1,3
CCc1nnc(NS(=O)(=O)c2ccc(N3C(=O)C4CC=C(Cl)CC4C3=O)cc2)s1 (configuration not stated),-7,20,-20,0.8,2
CCC(=O)Nc1ccc(/C(C)=N\NC(=O)c2ccc(C)s2)cc1,96*,10,-30,0.9,3
COc1ccc(N=Nc2nc3cc(Br)c(Br)cc3n2C)c(OC)c1,34,14,61*,0.9,-6
Nc1nc(NCCCN2CCOCC2)nc(Nc2ccc(F)cc2)c1[N+](=O)[O-],52*,-11,0,1.1,1
COc1ccccc1NC(=O)Cn1nnc(-c2ccccc2NC(=O)c2cc3ccccc3oc2=O)n1,101*,5,0,1,4
C=C(C)COc1ccc(-c2nc(N)nc(C)c2-c2ccc(OC)cc2)c(O)c1,-1,12,-6,0.9,0
COC(=O)c1cn(-c2ccccc2)nc1-c1ccc(OC)cc1,26,0,-3,1,9
COC(=O)c1cc2n(n1)CCN(Cc1ccc(F)cc1)C2=O,-6,-2,9,1,-13
CSCCC(Nc1ccc(S(=O)(=O)N2CCOCC2)cc1[N+](=O)[O-])C(=O)OCC(=O)NCC(C)C (configuration not stated),65*,12,-7,0.9,14
CC1Cc2ccccc2N1C(=O)C1CCN(S(=O)(=O)Cc2ccccc2)CC1 (configuration not stated),54*,6,-21,0.9,4
Clc1ccc(CNc2ccc(CNc3ncn[nH]3)cc2)cc1,6,13,-7,0.9,7
CCc1ccccc1NC(=O)C1C(c2ccccc2)C1(Cl)Cl (configuration not stated),50*,12,81*,0.9,11
Cc1ccc(-n2c(C)cc(C(=O)COc3c(CO)cc(F)cc3CO)c2C)cc1C,19,12,5,0.9,16
O=C(Nc1nc2ccc(S(=O)(=O)N3CCOCC3)cc2s1)c1cccs1,-7,17,-14,0.8,17
Cc1oc(-c2cccs2)nc1CN1CCN(CCC(C)C)C(CCO)C1 (configuration not stated),84*,/,4,/,13
Cc1nc2nc(SCC(=O)c3ccc([N+](=O)[O-])cc3)[nH]c2cc1Br,-2,3,-16,1,-9
Cc1ccc2nc(NC(=O)c3ccc(OCC4CCCO4)cc3)sc2c1 (configuration not stated),3,6,17,0.9,-5
O=C1CC(c2ccc3c(c2)OCO3)c2cc3c(cc2N1)OCCO3 (configuration not stated),31,16,-12,0.8,8
COc1ccc(C(=O)NC(=S)Nc2ccc(CN3CCCCC3)cc2)cc1Cl,99*,3,8,1,-3
C/C(=N\Nc1ccc(C(F)(F)F)cc1[N+](=O)[O-])C1CC1,-7,6,10,0.9,-3
